# Assay results: publication PMC11931292 (Drug Design, Development and Therapy, 2025)
# Legend:
# In vitro drug release = assay type: physicochemical; details: within 9 hours
# BCG within RAW264.7 = assay: Intracellular inhibition, CFU assay in infected RAW264.7 cells; assay type: cell-based; details: 0.047 μg/mL drug, 72 hours, BCG MOI 1
# How it was run: (§1)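 RAW264.7 macrophages were seeded at 1×10⁶ cells/well in 12-well plates and infected at MOI 1, for 24 h with BCG or 4 h with H37Rv. Cells were exposed to 0.047 μg/mL free drug or nanoparticles with equivalent drug for 72 h, washed three times with PBS, and lysed 10 min in PBS with 0.03% SDS. Lysates were serially diluted in 7H9, plated on 7H11, and CFU counted after 21 days at 37°C (three replicates).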
# H37Rv within RAW264.7 = assay: as above; assay type: cell-based, Mycobacterium tuberculosis; details: 0.047 μg/mL drug, 72 hours, H37Rv MOI 1
# How it was run: as §1
# [1] = Pharmacokinetics study, single intravenous injection; assay type: in vivo, Sprague-Dawley (SD) rats; details: SD rats, single i.v. 10 mg/kg
# How it was run: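 Male SD rats (180–220 g) were randomised to free drug or one of two nanoparticle formulations and anaesthetised with i.p. 2% sodium pentobarbital (3mg/100g). Each got a single i.v. dose of 10 mg/kg drug-equivalent. Blood was drawn by orbital bleeding at set times. Plasma was deproteinised with acetonitrile and centrifuged, and the supernatant was assayed by HPLC (C18, 30°C, 335 nm). Cmax, Tmax, t1/2, MRT and AUC0–∞ were derived.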
# [2] = Organ toxicity: H&E histology and serum biochemistry; assay type: in vivo, SD rats; details: fourth day after injection
# How it was run: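 On day 4 after injection, animals were euthanised. Heart, kidneys, liver, lungs and spleen were excised, rinsed in saline to remove blood, fixed in 4% paraformaldehyde for 72 h, and stained with hematoxylin and eosin.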
smiles,measurement,setting,value
"CO[C@H]1/C=C/O[C@@]2(C)Oc3c(C)c(O)c4c(O)c(c(/C=N/N5CCN(C6CCCC6)CC5)c(O)c4c3C2=O)NC(=O)/C(C)=C\C=C\[C@H](C)[C@H](O)[C@@H](C)[C@@H](O)[C@@H](C)[C@H](OC(C)=O)[C@@H]1C [RPT, Rifapentine]",Cumulative release (initial burst release),In vitro drug release,approximately 90.73%
same,Intracellular antibacterial activity (CFU),BCG within RAW264.7,exhibited inhibitory effects
same,Intracellular antibacterial activity (CFU),H37Rv within RAW264.7,exhibited inhibitory effects
same,Time the drug persisted in the system,[1],2 days
same,"H&E histology of heart, spleen, liver, lungs and kidneys",[2],no discernible abnormalities
